From ChEMBL document CHEMBL4041505, “Synthesis, SAR and pharmacological characterization of novel anthraquinone cation compounds as potential anticancer agents” (Eur J Med Chem, 2017)

Assays:
HepG2 = test: Cytotoxicity against human HepG2 cells measured after 24 hrs by MTT assay; format: functional, cell-based; conditions: HepG2, 24 h
Summary of the method: (§1)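 Cells were kept in RPMI 1640 with 10% FBS, penicillin and streptomycin at 37°C in 5% CO2. Seeding was given for A375 only, at 1×10^4/well. After 24 h, cells were exposed to compounds for 24 h; compounds were dissolved in DMSO and diluted in medium containing 0.1% DMSO. Cells were washed, given 5 mg/mL MTT for 4 h, and formazan was dissolved in DMSO and read at 492 nm. Three independent experiments were run in triplicate, with IC50 taken from viability curves.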

[1] = Cytotoxicity against HELF cells measured after 24 hrs by MTT assay; format: cell-based; conditions: Homo sapiens; summary of the method: as §1
A-375 [2] = test: Cytotoxicity against human A375 cells measured after 24 hrs by MTT assay; format: functional, cell-based; conditions: A-375, 24 h; summary of the method: as §1
BGC-823 = test: Cytotoxicity against human BGC823 cells measured after 24 hrs by MTT assay; format: functional, cell-based; conditions: BGC-823, 24 h; summary of the method: as §1
HeLa [3] = test: Induction of apoptosis in human HeLa cells assessed as necrotic cells at 1 uM measured after 24 hrs by Annexin V-FITC/propidium iodide staining based flow cytometry relative to control; format: functional
A-375 [4] = test: Induction of apoptosis in human A375 cells assessed as increase in intracellular ROS production at 2 uM measured after 24 hrs by DCF-DA fluorescence dye based flow cytometry relative to control; format: functional
Summary of the method: (§2)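 A375 cells were exposed to treatments for 24 h and washed with PBS. They were loaded with 20 µM DCF-DA in serum-free DMEM at 37°C for 30 min, washed with ice-cold PBS and harvested. Mean DCF fluorescence was measured by flow cytometry as the ROS level; n=3, mean±SD, relative to untreated cells.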

A-375 [5] = test: Induction of apoptosis in human A375 cells assessed as increase in caspase-3 expression measured after 24 hrs by Western blot analysis; format: functional, cell-based
Summary of the method: (§3)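 A375 cells were treated for 24 h at 5 or 10 μM. Lysates were clarified at 12,000 g for 5 min at 4°C and protein measured by BCA. Equal protein was run on 10% SDS-PAGE and transferred to PVDF. Primary antibodies (1:1000) were applied overnight at 4°C, then secondary (1:5000) for 2 h at 37°C. Detection was by chemiluminescence with densitometry, GAPDH as internal reference.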

HeLa [6] = test: Reduction in mitochondrial membrane potential in mitochondria isolated from human HeLa cells measured after 2 hrs by DiOC6 dye based HSFCM analysis; format: functional, cell-based
Summary of the method: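 Mitochondria isolated from HeLa cells were treated at 0, 1, 10, 50 or 100 µM for 2 h at 37°C and washed with MT buffer. They were stained with 500 nM DiOC6 for 15 min at 37°C, washed twice and resuspended in MT buffer. Analysis was on a laboratory-built high-sensitivity flow cytometer, recording median and mean green fluorescence against drug concentration.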

HeLa [7] = test: Induction of apoptosis in human HeLa cells assessed as late apoptotic cells at 1 uM measured after 24 hrs by Annexin V-FITC/propidium iodide staining based flow cytometry (reference value: 0.058 %); format: functional
A-375 [8] = test: Induction of apoptosis in human A375 cells assessed as increase in P53 expression measured after 24 hrs by Western blot analysis; format: functional, cell-based; summary of the method: as §3
A-375 [9] = test: Induction of apoptosis in human A375 cells assessed as chromatin condensation measured after 24 hrs by DAPI staining based fluorescence microscopic analysis; format: functional, cell-based
Summary of the method: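 A375 cells were treated with 1, 2 or 4 μM for 24 h, washed, and fixed in cold methanol:acetic acid (3:1) for 10 min. They were stained with 1 μg/mL DAPI at 37°C for 5 min and imaged by fluorescence microscopy at 364 nm, 400×, for nuclear morphology.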

HeLa [10] = test: Induction of apoptosis in human HeLa cells assessed as early apoptotic cells at 1 uM measured after 24 hrs by Annexin V-FITC/propidium iodide staining based flow cytometry (reference value: 0.078 %); format: functional
A-375 [11] = test: Induction of apoptosis in human A375 cells assessed as increase in intracellular ROS production measured after 24 hrs by DCF-DA fluorescence dye based flow cytometry; format: functional, cell-based; summary of the method: as §2
[12] = Drug uptake in nucleus of human A375 cells at 2 uM measured after 24 hrs by Mito-Tracker Green staining based laser confocal microscopic analysis; format: ADME
Summary of the method: (§4)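 A375 cells were plated at 10^5 cells/mL for 24 h to about 70% confluence. They were exposed to 2 μM at 37°C for 24 h, washed, then stained with 100 nM Mito-Tracker Green (488 nm) for 30 min. After PBS washes, compound fluorescence (568 nm) and the mitochondrial stain were imaged by laser confocal microscopy.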

[13] = Drug uptake in mitochondria of human A375 cells at 2 uM measured after 24 hrs by Mito-Tracker Green staining based laser confocal microscopic analysis; format: ADME; summary of the method: as §4
HeLa [14] = test: Induction of apoptosis in human HeLa cells assessed as live cells at 1 uM measured after 24 hrs by Annexin V-FITC/propidium iodide staining based flow cytometry (reference value: 99.9 %); format: functional
A-375 [15] = test: Induction of apoptosis in human A375 cells assessed as increase in intracellular ROS production at 1 uM measured after 24 hrs by DCF-DA fluorescence dye based flow cytometry relative to control; format: functional; summary of the method: as §2
A-375 [16] = test: Induction of apoptosis in human A375 cells assessed as decrease in mitochondrial membrane potential at 4 uM measured after 30 mins by DiOC6 dye based flow cytometry relative to control; format: functional; set-up: scale not given: the % may be the effect or the level left
Summary of the method: (§5)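 A375 cells were treated at 0, 1, 2 or 4 μM, then loaded with 50 nM DiOC6 in serum-free DMEM at 37°C for 30 min. Cells were washed twice with ice-cold PBS, harvested and analysed by flow cytometry. ΔΨm is expressed as percent change versus untreated cells, as mean±SD of three determinations.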

A-375 [17] = test: Induction of apoptosis in human A375 cells assessed as loss of mitochondrial membrane potential measured after 30 mins by DiOC6 dye based flow cytometry; format: functional, cell-based; summary of the method: as §5
A-375 [18] = test: Induction of apoptosis in human A375 cells assessed as decrease in mitochondrial membrane potential at 1 uM measured after 30 mins by DiOC6 dye based flow cytometry relative to control; format: functional; set-up: scale not given: the % may be the effect or the level left; summary of the method: as §5

Compound	IC50 (HepG2)	IC50 [1]	IC50 (A-375 [2])	IC50 (BGC-823)	further results
CCCCCCCC[N+](C)(CCCCCCCC)Cc1ccc2c(c1)C(=O)c1ccccc1C2=O	2.08 µM	8.46 µM	–	–	–
CCCCCCCCC[N+](C)(CCCCCCCCC)Cc1cc(O)c2c(c1)C(=O)c1cc(OC)cc(O)c1C2=O	7.39 µM	9.83 µM	2.63 µM	3.93 µM	–
CCCCCCCC[N+](C)(CCCCCCCC)Cc1cc(O)c2c(c1)Cc1cc(O)cc(O)c1C2=O	> 100 µM	> 100 µM	–	–	–
CC(=O)O[C@H]1C(=O)[C@@]2(C)[C@H]([C@H](OC(=O)c3ccccc3)[C@]3(O)C[C@H](OC(=O)[C@H](O)[C@@H](NC(=O)c4ccccc4)c4ccccc4)C(C)=C1C3(C)C)[C@]1(OC(C)=O)CO[C@@H]1C[C@@H]2O [PACLITAXEL]	–	–	11.3 µM	–	–
COCCOCC[N+](CCOCCOC)(CCOCCOC)Cc1cc(OC)c2c(c1)C(=O)c1cc(OC)cc(OC)c1C2=O	> 100 µM	> 100 µM	> 100 µM	> 100 µM	–
CCCCCCCCC[N+](C)(CCCCCCCC)Cc1cc(O)c2c(c1)C(=O)c1cc(OC)cc(O)c1C2=O.[Br-] (stereo not given)	4.12 µM	9.65 µM	1.39 µM	2.79 µM	Activity (HeLa [3]): 35%; fold change (FC) (A-375 [4]): 5.8; Activity (A-375 [5]): Dose-dependent effect; Activity (HeLa [6]): Dose-dependent effect; Activity (HeLa [7]): 60.8%; Activity (A-375 [8]): Dose-dependent effect; Activity (A-375 [9]): Dose-dependent effect; Activity (HeLa [10]): 0.444%; Activity (A-375 [11]): Dose-dependent effect; Drug uptake [12]: Not Active; Drug uptake [13]: Active; Activity (HeLa [14]): 3.73%; fold change (FC) (A-375 [15]): 2.7; Activity (A-375 [16]): 38%; Activity (A-375 [17]): Dose-dependent effect; Activity (A-375 [18]): 25%
CCCCCCCC[N+](CCCCCCCC)(CCCCCCCC)Cc1cc(OC)c2c(c1)C(=O)c1cc(OC)cc(OC)c1C2=O	5.45 µM	4.5 µM	3.46 µM	5 µM	–
CCCCCCCCC[N+](C)(C)Cc1cc(O)c2c(c1)C(=O)c1cc(OC)cc(O)c1C2=O	10.4 µM	21.6 µM	9.87 µM	9.76 µM	–
CCCCCCCCCC[N+](C)(CCCCCCCCC)Cc1cc(O)c2c(c1)C(=O)c1cc(OC)cc(O)c1C2=O (stereo not given)	3.97 µM	9.56 µM	2.2 µM	3.85 µM	–
CCCCCCCCCC[N+](C)(CCCCCCCCCC)Cc1ccc2c(c1)C(=O)c1ccccc1C2=O	1.57 µM	5.84 µM	–	–	–
CCCCCCCCC[N+](C)(CCOCCOCCO)Cc1cc(OC)c2c(c1)C(=O)c1cc(OC)cc(OC)c1C2=O (stereo not given)	37.7 µM	40.4 µM	28.9 µM	32.7 µM	–
Cc1cc(O)c2c(c1)C(=O)c1cc(O)cc(O)c1C2=O [EMODIN]	> 50 µM	46.3 µM	44.9 µM	> 50 µM	–
